ChEMBL document CHEMBL4130549, “Synthesis and bioactivities study of new antibacterial peptide mimics: The dialkyl cationic amphiphiles” (Eur J Med Chem, 2018)
The source made the active and inactive calls. The rule behind the calls is not given here.

What was measured:
[1] = tested on: Enterococcus faecalis; assay: Antibacterial activity against Enterococcus faecalis after 16 to 20 hrs by broth microdilution method; type: functional
Summary of the method: (§1)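 Broth microdilution per CLSI in cation-adjusted Mueller-Hinton broth; 4-6 h cultures (~10⁸ CFU/mL) diluted to ~10⁶ CFU/mL and mixed 1:1 with twofold dilutions of water-dissolved compound (256 to 0.5 µg/mL). Incubated 16-20 h at 37 °C; MIC read visually. Each concentration run in duplicate, whole experiment repeated at least twice. MRSA, KPC and NDM-1 strains were clinical isolates.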

[2] = tested on: Staphylococcus aureus; assay: Induction of inner membrane permeabilization in Staphylococcus aureus ATCC 29213 at 20 ug/ml measured every 2 mins for 12 mins by propidium iodide staining based fluorescence assay; type: functional, organism-based
Summary of the method: (§2)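 Mid-log cells (~10^8 CFU/mL) pre-incubated with propidium iodide (10 µM, 50 µL), 30 min for S. aureus and 40 min for E. coli. Fluorescence (ex 535/em 617 nm) read for 8 min, then compound added to 20 µg/mL final and monitored every 2 min for 12 min. Water-treated control.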

[3] = tested on: Escherichia coli; assay: Induction of inner membrane permeabilization in Escherichia coli ATCC 25922 at 20 ug/ml measured every 2 mins for 12 mins by propidium iodide staining based fluorescence assay; type: functional, organism-based; summary of the method: as §2
[4] = tested on: Salmonella enterica; assay: Antibacterial activity against Salmonella enterica after 16 to 20 hrs by broth microdilution method; type: functional; summary of the method: as §1
[5] = tested on: Escherichia coli; assay: Induction of outer membrane permeabilization in Escherichia coli ATCC 25922 at 20 ug/ml measured every 2 mins for 12 mins by NPN staining based fluorescence assay; type: functional, organism-based
Summary of the method: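 Mid-log E. coli (~10^8 CFU/mL) in black plates pre-incubated about 40 min with NPN (10 µM, 50 µL). Baseline read 8 min (ex 350/em 420 nm), then compound added to 20 µg/mL final and fluorescence followed every 2 min for 12 min. Water-treated control.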

[6] = Hemolytic activity in sheep RBC after 1 hr; type: ADME, cell-based, Ovis aries, Erythrocyte; conditions: sheep red blood cells (erythrocytes)
Summary of the method: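 Sheep RBCs suspended at 5% in PBS; 150 µL added to 50 µL compound dilutions (5120 to 10 µg/mL series). Incubated 1 h at 37 °C, then centrifuged; supernatant absorbance read at 540 nm. Lysis (%) = (A−A0)/(Atotal−A0)×100, with untreated 5% RBC as A0 and 0.1% Triton X-100 as total.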

[7] = tested on: Staphylococcus aureus; assay: Induction of cytoplasmic membrane depolarization in Staphylococcus aureus ATCC 29213 at 20 ug/ml measured every 2 mins for 12 mins by diSC35 staining based fluorescence assay; type: functional, organism-based
Summary of the method: (§3)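 Mid-log cells (4–6 h) pelleted, washed and resuspended (~10^8 CFU/mL) in PBS for S. aureus, or in 5 mM HEPES, 5 mM glucose and 100 mM KCl (1:1:1) for E. coli. Preloaded with diSC35 (10 µM, 50 µL), 30 min for S. aureus and 40 min plus EDTA (200 µM, 50 µL) for E. coli. Baseline read 8 min (ex 622/em 670 nm), then compound added to 20 µg/mL final and read every 2 min for 12 min. Water control.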

[8] = tested on: Staphylococcus aureus; assay: Antibacterial activity against Staphylococcus aureus ATCC 29213 after 16 to 20 hrs by broth microdilution method; type: functional
Summary of the method: (§4)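 CLSI broth microdilution in cation-adjusted Mueller-Hinton broth. A 4-6 h culture was diluted to about 10⁶ CFU/mL and mixed 1:1 with twofold compound dilutions (256–0.5 µg/mL before mixing) prepared from aqueous stocks. Plates were incubated at 37 °C for 16-20 h. Each concentration was tested in duplicate, and the experiment was repeated at least twice.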

[9] = tested on: Escherichia coli; assay: Induction of cytoplasmic membrane depolarization in Escherichia coli ATCC 25922 at 20 ug/ml measured every 2 mins for 12 mins by diSC35 staining based fluorescence assay; type: functional, organism-based; summary of the method: as §3
[10] = tested on: Escherichia coli; assay: Antibacterial activity against Escherichia coli ATCC 25922 after 16 to 20 hrs by broth microdilution method; type: functional; summary of the method: as §1
[11] = tested on: Staphylococcus aureus; assay: Antibacterial activity against methicillin-resistant Staphylococcus aureus isolate M4 after 16 to 20 hrs by broth microdilution method; type: functional; summary of the method: as §4
[12] = tested on: Staphylococcus aureus; assay: Antibacterial activity against methicillin-resistant Staphylococcus aureus isolate M3 after 16 to 20 hrs by broth microdilution method; type: functional; summary of the method: as §4
[13] = tested on: Staphylococcus aureus; assay: Antibacterial activity against methicillin-resistant Staphylococcus aureus isolate M7 after 16 to 20 hrs by broth microdilution method; type: functional; summary of the method: as §4
[14] = tested on: Staphylococcus aureus; assay: Antibacterial activity against methicillin-resistant Staphylococcus aureus isolate M1 after 16 to 20 hrs by broth microdilution method; type: functional; summary of the method: as §4
[15] = tested on: Staphylococcus aureus; assay: Antibacterial activity against methicillin-resistant Staphylococcus aureus isolate M5 after 16 to 20 hrs by broth microdilution method; type: functional; summary of the method: as §4
[16] = tested on: Staphylococcus aureus; assay: Antibacterial activity against methicillin-resistant Staphylococcus aureus isolate M6 after 16 to 20 hrs by broth microdilution method; type: functional; summary of the method: as §4
[17] = tested on: Staphylococcus aureus; assay: Antibacterial activity against methicillin-resistant Staphylococcus aureus after 16 to 20 hrs by broth microdilution method; type: functional; summary of the method: as §4
[18] = tested on: Staphylococcus aureus; assay: Antibacterial activity against methicillin-resistant Staphylococcus aureus isolate M2 after 16 to 20 hrs by broth microdilution method; type: functional; summary of the method: as §4
[19] = tested on: Staphylococcus aureus; assay: Antibacterial activity against methicillin-resistant Staphylococcus aureus isolate M8 after 16 to 20 hrs by broth microdilution method; type: functional; summary of the method: as §4
[20] = tested on: Staphylococcus aureus; assay: Antibacterial activity against methicillin-resistant Staphylococcus aureus isolate M10 after 16 to 20 hrs by broth microdilution method; type: functional; summary of the method: as §4
[21] = tested on: Staphylococcus aureus; assay: Antibacterial activity against methicillin-resistant Staphylococcus aureus isolate M9 after 16 to 20 hrs by broth microdilution method; type: functional; summary of the method: as §4

Structure (SMILES)	MIC [1] [µg/mL]	Activity [2]	Activity [3]	MIC [4] [µg/mL]	Activity [5]	HC50 at 1 h [6] [µg/mL]	Activity [7]	MIC [8] [µg/mL]	Activity [9]	MIC [10] [µg/mL]	MIC [11] [µg/mL]	MIC [12] [µg/mL]	MIC [13] [µg/mL]	MIC [14] [µg/mL]	MIC [15] [µg/mL]	MIC [16] [µg/mL]	MIC [17] [µg/mL]	MIC [18] [µg/mL]	MIC [19] [µg/mL]	MIC [20] [µg/mL]	also measured
CCCCN(CCCC)C(=O)[C@@H](N)CCCCN.Cl.Cl	128	Active	Active	128	Active	743	Active	> 128	Active	> 128											
CCCCCCCCCCN(CCCCCCCCCC)C(=O)[C@@H](N)CO.Cl	8	Active	Active	> 128	Active	> 1000	Active	8	Active	> 128	4	4	8	16	16	8	16	4	16	16	MIC [21]: 16 µg/mL
CCCCCCN(CCCCCC)C(=O)[C@@H](N)CCCCN.Cl.Cl	64	Active	Active	64	Active	496	Active	64	Active	64											
CCCCCCCCCCN(CCCCCCCCCC)C(=O)[C@H](N)CO.Cl	32	Active	Active	> 128	Active	> 1000	Active	16	Active	> 128	32	32	32	32	32	32	32	32	32	32	MIC [21]: 32 µg/mL
CCCCCCCCN(CCCCCCCC)C(=O)[C@@H](N)CC(C)C.Cl	2	Active	Active	> 128	Active	> 1000	Active	2	Active	64	2	2	4	4	4	4	4	2	4	4	MIC [21]: 4 µg/mL
CCCCCCCCN(CCCCCCCC)C(=O)[C@@H](N)[C@@H](C)CC.Cl	4	Active	Active	> 128	Active	293	Active	4	Active	> 128	4	4	4	4	4	4	4	4	4	4	MIC [21]: 4 µg/mL
CCN(CC)C(=O)[C@@H](N)CCCCN.Cl.Cl	> 128	Active	Active	> 128	Active	> 1000	Active	> 128	Active	> 128											
CCCCCCCCN(CCCCCCCC)C(=O)[C@@H](N)Cc1ccccc1.Cl	128	Active	Active	> 128	Active	> 1000	Active	8	Active	> 128	16	16	16	32	32	32	32	16	32	32	MIC [21]: 32 µg/mL
C[C@@H](O)[C@H]1C(=O)N2C(C(=O)O)=C(S[C@@H]3CN[C@H](C(=O)N(C)C)C3)[C@H](C)[C@H]12 [MEROPENEM]										< 0.125											
CCCCCN(CCCCC)C(=O)[C@@H](N)CCCCN.Cl.Cl	128	Active	Active	128	Active	576	Active	128	Active	128											
